According to ChEMBL document CHEMBL2396515, “Quercetin-POC conjugates: Differential stability and bioactivity profiles between breast cancer (MCF-7) and colorectal carcinoma (HCT116) cell lines” (Bioorg Med Chem, 2013):
Activity calls are given as the source filed them. No cut-off for these calls is given here.

Tests used:
MCF7 [1] = assay: Cytotoxicity against human MCF7 cells at 1 to 100 uM after 12 hrs by MTT assay; type: functional, cell-based
How it was run: (§1)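 MCF-7 or HCT116 cells were seeded at 5×10^3 per well in DMEM with 10% FBS and grown 1 day at 37 °C, 5% CO2. Compounds in 1% DMSO were added at 1, 5, 10, 50, 100 or 250 µM. Viability was read by MTT after 12 h; each assay was done three times.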

HCT-116 [2] = assay: Cytotoxicity against human HCT116 cells at 1 to 100 uM after 12 hrs by MTT assay; type: functional, cell-based; how it was run: as §1
[3] = Half life of the compound in DMEM cell-free cell culture medium at 50 uM by HPLC analysis; type: physicochemical
How it was run: (§2)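 Conjugates diluted from a 10 mM DMSO stock to 50 µM final in cell-free culture medium (DMEM with 10% FBS), held at 37 °C. Samples were taken at 0, 1, 3, 6, 12, 24, 48 and 96 h, vortexed, and run on C18 reverse-phase HPLC with an acetonitrile/0.1% formic acid gradient at 1 mL/min, detected by UV at 340 nm.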

[4] = Half life of the compound in PBS buffer at pH 7.4 at 50 uM by HPLC analysis; type: physicochemical
How it was run: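 Compound at 50 µM in PBS pH 7.4, incubated at 37 °C. Aliquots were drawn at 0, 1, 3, 6, 12, 24, 48 and 96 h and analysed by C18 reverse-phase HPLC with an acetonitrile/0.1% formic acid gradient, detected by UV at 340 nm.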

MCF7 [5] = assay: Drug metabolism in human MCF7 cells assessed as quercetin-glucuronide level at 30 uM after 12 hrs by HPLC analysis; type: ADME, cell-based; conditions: mcf7, 12 h
How it was run: (§3)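 MCF-7 or HCT116 cells were seeded at 2×10^5 per well and grown 24 h at 37 °C, 5% CO2, then given 30 µM conjugate. At 1, 3, 6 and 12 h cells were PBS-washed, trypsinized, sonicated and filtered. Lysates were run on C18 HPLC (UV 340 nm). Each species is reported as a percentage of integrated peak area; peaks were identified by MALDI-TOF MS.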

HCT-116 [6] = assay: Drug metabolism in human HCT116 cells assessed as methyl quercetin level at 30 uM after 3 hrs by HPLC analysis; type: ADME, cell-based; conditions: hct-116, 3 h; how it was run: as §3
MCF7 [7] = assay: Drug metabolism in human MCF7 cells assessed as quercetin sulfate level at 30 uM after 1 hr by HPLC analysis; type: ADME, cell-based; conditions: mcf7, 1 h; how it was run: as §3
[8] = Drug degradation in DMEM cell-free cell culture medium assessed as formation of quercetin at 50 uM after 1 hr by HPLC analysis; type: physicochemical; how it was run: as §2
MCF7 [9] = assay: Drug metabolism in human MCF7 cells assessed as quercetin sulfate level at 30 uM after 12 hrs by HPLC analysis; type: ADME, cell-based; conditions: mcf7, 12 h; how it was run: as §3
MCF7 [10] = assay: Drug metabolism in human MCF7 cells assessed as methyl quercetin level at 30 uM after 1 hr by HPLC analysis; type: ADME, cell-based; conditions: mcf7, 1 h; how it was run: as §3
[11] = Metabolic stability in human MCF7 cells assessed as compound remaining at 30 uM after 1 hr by HPLC analysis; type: ADME, cell-based; conditions: read-out: Stability; how it was run: as §3
[12] = Solubility of the compound in DMEM cell-free cell culture medium up to 100 uM; type: physicochemical
How it was run: (§4)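 DMSO stocks ([…]–10 mM) were serially diluted into PBS pH 7.4 or DMEM with 10% FBS to final 0.5, 5, 25, 50, 100, 200 µM (2% DMSO) and 300 µM (3% DMSO). Solubility was judged by forward light scattering in a laser nephelometer.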

HCT-116 [13] = assay: Drug metabolism in human HCT116 cells assessed as quercetin-glucuronide level at 30 uM after 12 hrs by HPLC analysis; type: ADME, cell-based; conditions: hct-116, 12 h; how it was run: as §3
HCT-116 [14] = assay: Drug metabolism in human HCT116 cells assessed as quercetin-glucuronide level at 30 uM after 3 hrs by HPLC analysis; type: ADME, cell-based; conditions: hct-116, 3 h; how it was run: as §3
HCT-116 [15] = assay: Drug metabolism in human HCT116 cells assessed as quercetin sulfate level at 30 uM after 1 hr by HPLC analysis; type: ADME, cell-based; conditions: hct-116, 1 h; how it was run: as §3
HCT-116 [16] = assay: Drug metabolism in human HCT116 cells assessed as methyl quercetin level at 30 uM after 12 hrs by HPLC analysis; type: ADME, cell-based; conditions: hct-116, 12 h; how it was run: as §3
MCF7 [17] = assay: Metabolic stability in human MCF7 cells assessed as compound remaining at 30 uM after 12 hrs by HPLC analysis; type: ADME, cell-based; conditions: mcf7, 12 h; how it was run: as §3
[18] = Metabolic stability in human HCT116 cells assessed as compound remaining at 30 uM after 1 hr by HPLC analysis; type: ADME, cell-based, HCT-116; conditions: read-out: Stability; how it was run: as §3
MCF7 [19] = assay: Drug metabolism in human MCF7 cells assessed as quercetin level at 30 uM after 12 hrs by HPLC analysis; type: ADME, cell-based; conditions: mcf7, 12 h; how it was run: as §3
[20] = Metabolic stability in human MCF7 cells assessed as compound remaining at 30 uM after 6 hrs by HPLC analysis; type: ADME, cell-based; conditions: read-out: Stability; how it was run: as §3
[21] = Metabolic stability in human HCT116 cells assessed as compound remaining at 30 uM after 6 hrs by HPLC analysis; type: ADME, cell-based, HCT-116; conditions: read-out: Stability; how it was run: as §3
[22] = Solubility of the compound in PBS buffer at 0.5 to 300 uM; type: physicochemical; how it was run: as §4
MCF7 [23] = assay: Drug metabolism in human MCF7 cells assessed as quercetin-glucuronide level at 30 uM after 1 hr by HPLC analysis; type: ADME, cell-based; conditions: mcf7, 1 h; how it was run: as §3
MCF7 [24] = assay: Drug metabolism in human MCF7 cells assessed as methyl quercetin level at 30 uM after 12 hrs by HPLC analysis; type: ADME, cell-based; conditions: mcf7, 12 h; how it was run: as §3
HCT-116 [25] = assay: Drug metabolism in human HCT116 cells assessed as methyl quercetin level at 30 uM after 1 hr by HPLC analysis; type: ADME, cell-based; conditions: hct-116, 1 h; how it was run: as §3
[26] = Metabolic stability in human HCT116 cells assessed as compound remaining at 30 uM after 12 hrs by HPLC analysis; type: ADME, cell-based, HCT-116; conditions: read-out: Stability; how it was run: as §3
[27] = Metabolic stability in human MCF7 cells assessed as compound remaining at 30 uM after 3 hrs by HPLC analysis; type: ADME, cell-based; conditions: read-out: Stability; how it was run: as §3
[28] = Metabolic stability in human HCT116 cells assessed as compound remaining at 30 uM after 3 hrs by HPLC analysis; type: ADME, cell-based, HCT-116; conditions: read-out: Stability; how it was run: as §3
HCT-116 [29] = assay: Drug metabolism in human HCT116 cells assessed as methyl quercetin level at 30 uM after 6 hrs by HPLC analysis; type: ADME, cell-based; conditions: hct-116, 6 h; how it was run: as §3
MCF7 [30] = assay: Drug metabolism in human MCF7 cells assessed as quercetin sulfate level at 30 uM after 3 hrs by HPLC analysis; type: ADME, cell-based; conditions: mcf7, 3 h; how it was run: as §3
HCT-116 [31] = assay: Drug metabolism in human HCT116 cells assessed as quercetin-glucuronide level at 30 uM after 6 hrs by HPLC analysis; type: ADME, cell-based; conditions: hct-116, 6 h; how it was run: as §3

O=c1c(O)c(-c2ccc(O)c(O)c2)oc2cc(O)cc(O)c12 [QUERCETIN]
Activity (MCF7 [1]): Active | Activity (HCT-116 [2]): Active | half-life at 50 µM [3]: < 0.5 h | half-life at 50 µM [4]: 10 h

CC(C)OC(=O)OCOc1cc(O)c2c(=O)c(O)c(-c3ccc(O)c(O)c3)oc2c1
Activity (MCF7 [1]): Active | Stability (MCF7 [5]): Stable | Stability (HCT-116 [6]): Stable | Stability (MCF7 [7]): Stable | Drug degradation [8]: Active | Stability (MCF7 [9]): Stable | Stability (MCF7 [10]): Stable | remaining at 1 h, 30 µM [11]: 51% | Activity (HCT-116 [2]): Active | solubility [12]: soluble | Stability (HCT-116 [13]): Stable | Stability (HCT-116 [14]): Stable | Stability (HCT-116 [15]): Stable | Stability (HCT-116 [16]): Stable | Stability (MCF7 [17]): Stable | remaining at 1 h, 30 µM [18]: 65% | Stability (MCF7 [19]): Stable | remaining at 6 h, 30 µM [20]: 2% | remaining at 6 h, 30 µM [21]: 18% | solubility [22]: Insoluble | Stability (MCF7 [23]): Stable | Stability (MCF7 [24]): Stable | half-life at 50 µM [3]: 1 h | Stability (HCT-116 [25]): Stable | half-life at 50 µM [4]: > 96 h | remaining at 12 h, 30 µM [26]: 12% | remaining at 3 h, 30 µM [27]: 6% | remaining at 3 h, 30 µM [28]: 34% | Stability (HCT-116 [29]): Stable | Stability (MCF7 [30]): Stable | Stability (HCT-116 [31]): Stable
